Only some compounds are listed: those with a hit (about 2.8% of all), similar ones and a draw of the others.
SR-BI HDL uptake – inhibitors of SR-BI mediated HDL lipid uptake, primary screen, ldlA[mSR-BI] cells, fluorescence, single point; Scavenger receptor class B member 1 (Mus musculus), Q61009; ldlA[mSR-BI] CHO cells, DiI-HDL uptake fluorescence, 3 h; inhibition, % at 12.5 µM; 0.96% of 320,000 active;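 active = mean replicate inhibition of at least 70% and a set share of replicates each scoring 70 or more; inconclusive = meets just one of the two criteria; inactive = fails both criteria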;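 note: 0% = median of neutral control wells and 100% = median of positive control wells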
SR-BI uptake up – activators of SR-BI mediated DiI-HDL uptake, primary screen, ldlA[mSR-BI] CHO cells, DiI fluorescence | 3 h; 100 = double the neutral-control signal | activation, % at 12.5 µM | 0.096% of 320,000 active | AID 504775, 2011;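 active = mean replicate activation of at least 60% and every replicate at or above 60%; inconclusive = mean or all-replicate condition met, but not both; inactive = mean below 60% and not all replicates reaching 60%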;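 note: 0% = median plate neutral-control signal and 100% = twice that signal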
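Assay system: LDL receptor-deficient CHO ldlA cells overexpressing murine SR-BI / Medium: BSA-supplemented, HEPES-buffered Ham's F12, pH 7.4 / Probe or stimulus: DiI-labelled HDL at 10 µg/mL final / Timing: compound with DiI-HDL co-incubation, 3 h at 37 °C / Technique: bottom-read cell fluorescence after medium removal, ex 550/em 595 nm / Measure: HDL uptake via cellular fluorescence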
CAL PDZ FP-1 – CAL PDZ peptide-binding inhibitors, primary screen, biochemical, fluorescence polarization, Cer-tagged CAL PDZ, HTS; Golgi-associated PDZ and coiled-coil motif-containing protein (Homo sapiens), Q9HD26; purified CAL PDZ, TMR-peptide fluorescence polarization, 1 h; inhibition, % at 20 µM; 0.02% of 330,000 active;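 active = highest replicate inhibition of at least 40%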;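 note: plate controls were DMSO neutral control wells for no effect and unlabeled competitor peptide control wells for full effect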
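Test system: purified CerCALP PDZ construct; Compound dosing: one concentration, 20 µM compound; Also added: TMR-labelled reporter peptide T*-PRC34 bound in PDZ groove; Read-out: inhibition from polarization loss; Controls: unlabelled peptide and DMSO controls; Signal: FP readout, S and P plane fluorescence; Incubation: 1 h at RT.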
CAL PDZ FP-2 – untagged CAL PDZ binding inhibitors, primary screen, biochemical, fluorescence polarization, HTS | Golgi-associated PDZ and coiled-coil motif-containing protein (Homo sapiens), Q9HD26 | purified CAL PDZ, TMR-peptide fluorescence polarization, 1 h | inhibition, % at 24.9 µM | 0.92% of 300,000 active | AID 602252, 2012;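 active = mean inhibition of at least 30% with at least half of replicates also reaching 30%; inconclusive = no clear call, values can overlap the other calls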;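 note: 0% = DMSO neutral control and 100% = excess unlabeled competitor peptide PRC23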
dFosB act-1 – activators of delta FosB homodimer, primary screen, biochemical, fluorescence polarization, TAMRA-CDK5 oligo, single point. 0.99% of 340,000 active. purified delta FosB; percent of positive-control signal above neutral wells. activation, % at 25 µM. Protein FosB (Mus musculus), P13346;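 active = mean activation above about 17%, with every replicate also reaching it, limit read from the data, passing the limit was not always enough; inconclusive = only one of the two conditions met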
Target sequence (P13346 whole entry, looked up): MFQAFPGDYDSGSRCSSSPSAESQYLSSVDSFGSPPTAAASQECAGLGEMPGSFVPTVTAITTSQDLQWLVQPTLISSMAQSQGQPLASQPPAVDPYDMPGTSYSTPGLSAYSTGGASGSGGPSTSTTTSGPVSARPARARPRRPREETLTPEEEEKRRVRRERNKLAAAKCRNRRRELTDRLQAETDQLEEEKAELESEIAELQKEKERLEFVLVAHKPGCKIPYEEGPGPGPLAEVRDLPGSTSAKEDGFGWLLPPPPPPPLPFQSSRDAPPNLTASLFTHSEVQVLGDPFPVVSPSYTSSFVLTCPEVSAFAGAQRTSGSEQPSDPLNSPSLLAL
dFosB act-2 – activators of mouse delta FosB DNA binding, confirmation, biochemical, fluorescence polarization, TAMRA-CDK5 oligo, cherry-picked samples; purified delta FosB; normalised: neutral wells 0, positive control 100; 2,400 tested, under 10 active; activation, % at 24.9 µM; shares compounds with dFosB act-1;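 active = highest replicate activation at or above 34% and every replicate reaching that threshold; inconclusive = meets only one of the two criteria; inactive = meets neither criterion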;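 note: higher polarization means more probe DNA bound by delta FosB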
Starred values were filed as active, the others as inactive; ? = inconclusive; . = no result shown.

SMILES | SR-BI HDL uptake | SR-BI uptake up | CAL PDZ FP-1 | CAL PDZ FP-2 | dFosB act-1 | dFosB act-2
COc1ccc(CC(NC(C)=O)C(=O)NC2CCN(C(=O)c3ccccc3F)CC2)cc1 (stereo not drawn) | . | . | -1.9 | -6.4 | 3.3 | .
O=C(Oc1coc(CSc2nnc(NC(=O)C3CC3)s2)cc1=O)c1ccccc1 | -46.3 | 46.3 | -0.2 | -2.2 | 23.2* | -10.9
COc1ccc(OC)c(-c2csc(N(CC3CCCO3)C(=O)Cc3ccccc3)n2)c1 (stereo not drawn) | 39.0 | -39.0 | -0.7 | 2.3 | -6.7 | .
Cc1ccc(NC(=O)C2CC(=O)n3ncnc3N2)cc1 (stereo not drawn) | -23.7 | 23.7 | 0.5 | 1.1 | -4.5 | .
Cc1ccc(Cn2c(=O)n(CCC(=O)NCc3ccc4c(c3)OCO4)c(=O)c3ccccc32)cc1 | -7.1 | 7.1 | -1.2 | 66.2* | 28.3* | 3.2
C#CCOCCOCCOCCNc1nc(N2CCN(C(=O)[C@H](CCCCN)n3cc([C@@H](N)CC(C)C)nn3)CC2)nc(N2CCN(C(=O)[C@H](CCCCN)n3cc([C@@H](N)CC(C)C)nn3)CC2)n1 | -14.6 | 14.6 | 1.1 | -2.5 | 18.8* | ?
O=C(Cn1c(=O)n(-c2ccccc2)c(=O)c2sccc21)NCc1ccccc1 | . | . | 1.2 | -4.6 | -3.0 | .
CCCC(C)c1nnc(NC(=O)COc2ccc3c(c2)OCO3)s1 (stereo not drawn) | -0.2 | 0.2 | -1.5 | -5.7 | -13.8 | .
CCOc1cccc2sc(N(CCCN(C)C)C(=O)c3ccc(S(=O)(=O)N(C)Cc4ccccc4)cc3)nc12 | 4.3 | -4.3 | -4.6 | -1.1 | 24.1* | 0.7
Cc1ccc2c(c1)C1NC(=S)NC(C)(O2)C1C(=O)Nc1ccc(Cl)cc1 (stereo not drawn) | 39.5 | -39.5 | -1.3 | . | 39.5* | 0.4
NC(=O)Nc1ccc(C(=O)OCC(=O)Nc2sccc2C(N)=O)cc1 | 5.8 | -5.8 | -3.8 | -8.9 | 17.2* | -7.0
Cc1cc(=O)c(C(=O)O)nn1-c1ccc(Cl)cc1 | -7.9 | 7.9 | -0.5 | -8.3 | -8.9 | .
C=CCn1c(SCC(=O)Nc2ncc(Cc3ccc(Br)cc3)s2)nnc1-c1ccncc1 | -16.6 | 16.6 | -1.5 | -1.7 | 37.3* | 4.5
COc1ccccc1NC(=O)c1cc(S(=O)(=O)N2CCc3ccccc32)ccc1F | -0.6 | 0.6 | -0.6 | -0.6 | 30.2* | 5.1
CSc1cc(-c2ccco2)oc1C(=O)c1ccco1 | 20.1 | -20.1 | -2.7 | . | -2.6 | .
Cc1nn(C)c(C)c1NC(=O)c1ccccc1NC(=O)Nc1ccccc1 | 10.1 | -10.1 | -0.1 | . | -3.4 | .
Cc1cc(C)c2nc(/N=C(\N)NC(=O)Nc3ccccc3)nc(C)c2c1 | 1.7 | -1.7 | -7.4 | . | 51.9* | 1.5
CCOC(=O)N1CCN(S(=O)(=O)c2ccc(C(=O)Nc3nc4ccccc4s3)cc2)CC1 | 22.9 | -22.9 | -1.9 | -2.9 | 23.4* | 0.1
CCCCCCSc1ccc(-c2nc3ccc(Cl)cn3c2NCCCC)cc1OC | 27.5 | -27.5 | 0.8 | 0.6 | -0.7 | .
Cc1ccc(COc2cccc(/C=N/NC(=O)c3nnn(-c4nonc4N)c3C)c2)cc1 | 19.7 | -19.7 | 0.6 | -1.5 | 52.6* | -0.3
Cc1cc(=O)oc2cc(OCC(=O)OCC(=O)NC3CC3)ccc12 | -1.5 | 1.5 | -2.7 | -0.6 | -6.1 | .
Cc1ccc(-c2nnc(N3CCC(C)CC3)c3ccccc23)cc1 | 65.9 | -65.9 | -1.3 | . | -3.0 | .
O=C(N/N=C/c1ccncc1)c1ccc(NC(=O)c2ccc(Cl)cc2)cc1 | 45.4 | -45.4 | -7.4 | . | 65.2* | -1.4
O=C(COC(=O)c1ccco1)NC1CCCC1 | -12.2 | 12.2 | -1.0 | 0.1 | -1.7 | .
NS(=O)(=O)c1ccc(NC(=O)c2ccc3c(c2)CCN3S(=O)(=O)c2ccccc2)cc1 | 63.6 | -63.6 | -1.2 | 2.2 | 32.4* | 1.0
SMILES | SR-BI HDL uptake | SR-BI uptake up | CAL PDZ FP-1 | CAL PDZ FP-2 | dFosB act-1 | dFosB act-2
CC(C)c1ccc(NC(=O)C2CC(=O)Nc3nc4ccccc4n32)cc1 (stereo not drawn) | -7.0 | 7.0 | 0.6 | -7.4 | 81.3* | 4.7
CCC(C)(C)NC(=O)C(c1ccc(C)cc1)N(CC1CCCO1)C(=O)CCC(=O)Nc1ccccn1 (stereo not drawn) | . | . | -1.5 | . | -5.4 | .
Cc1ccc(C(=O)NC2CC2)cc1S(=O)(=O)N1CCOCC1 | -18.3 | 18.3 | -0.5 | -3.3 | 1.1 | .
Cc1cc(C)c(-c2cc(NC(=O)COC(=O)c3ccc(NC(=O)CC#N)cc3)n(-c3ccccc3)n2)cc1C | 29.2 | -29.2 | 0.3 | -1.9 | 51.3* | 2.4
CCN(CC)S(=O)(=O)c1ccc(Cl)c(NC(=O)c2cc(Cl)cc(Cl)c2)c1 | 45.3 | -45.3 | -5.8 | . | 53.5* | 0.0
CCOC(=O)c1ccccc1NC(=O)COC(=O)C1CC(=O)N(CCc2ccccc2)C1 (stereo not drawn) | -21.0 | 21.0 | -3.5 | -3.2 | -6.7 | .
O=c1c(-c2c(O)cc(O)c3c2O[C@H](c2ccc(O)cc2)CC3)c(-c2ccc(O)cc2)oc2cc(O)cc(O)c12 | -7.2 | 7.2 | -1.0 | -2.2 | 30.8* | 7.3
COC(=O)COc1ccc2c(-c3ccc(OC)cc3)cc(=O)oc2c1 | -1.6 | 1.6 | -1.4 | . | -18.1 | .
CC1OC(CC(=O)O)CC2=C1C(=O)c1c(O)cccc1C2=O (stereo not drawn) | -11.5 | 11.5 | 0.6 | -4.8 | -1.9 | .
COc1ccc(S(=O)(=O)N2CCN(c3nc(-c4cccnc4)nc4ccccc34)CC2)cc1 | 14.7 | -14.7 | -1.3 | 0.9 | 17.8* | -1.1
Cc1ccc(C(=O)NC(=S)Nc2cc(C(F)(F)F)ccc2Cl)cc1 | -12.8 | 12.8 | -1.2 | 0.3 | 5.7 | .
COc1ccc(C(=O)Sc2ccc(C)cc2)cc1OC | 16.6 | -16.6 | -2.6 | 0.4 | -6.3 | .
CN(C)CCCNc1cc(-c2ccccc2)nc2cc(-c3cccc(F)c3)nn12 | 19.3 | -19.3 | -9.6 | -14.1 | 56.4* | 2.2
Cc1ccc(-n2nnnc2SCC(=O)Nc2ccc3c(c2)COC3=O)cc1C | -16.2 | 16.2 | -1.8 | 0.5 | 53.6* | -3.4
